Reference: ChEMBL document CHEMBL1125150, “Arabinofuranosylpyrrolo[2,3-d]pyrimidines as potential agents for human cytomegalovirus infections” (J Med Chem, 1990)

How the values were obtained:
HFF = test: Tested in vitro for cytotoxicity against the normal human diploid cells (HFF cells).; assay type: functional, cell-based
Method in brief: (§1)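 Uninfected HFF or BSC-1 cells in the plaque-reduction plates were scored visually at 35- and 60-fold magnification on a 0 to 4+ scale on the staining day. IC50 was taken by regression against log concentration.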

Human betaherpesvirus 5 [1] = test: Tested in vitro for antiviral activity against human cytomegalovirus (HCMV) in plaque reduction assay.; assay type: functional, organism-based
Method in brief: (§2)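 HCMV Towne strain (plaque-purified P0) was used on HFF monolayers. The inoculum held about 50 PFU, and compounds were dissolved in the overlay medium. Plaques were enumerated. IC50 came from linear regression of percent inhibition against log concentration. Acyclovir or ganciclovir served as positive control, and a set was rejected if the control deviated >1.5 SD from its mean.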

L1210 [2] = test: Tested in vitro for antiproliferative activity against growth rate of L1210 cells.(delayed growth inhibition); assay type: functional, Mus musculus; set-up: concentration or dose not given beside the values
Method in brief: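 L1210 cells were grown in static suspension in Fischer's medium with drug for 4 days. Growth rate was the control-to-treated ratio of population doubling times. For delayed inhibition it was taken over 48–96 h, when control doubling time averaged 22 h. IC50 is the concentration halving growth rate relative to control.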

Human alphaherpesvirus 1 [3] = test: Tested in vitro for antiviral activity against HSV-1 in plaque reduction assay.; assay type: functional, organism-based
Method in brief: (§3)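 Plaque reduction used HSV-1 strain S-148 on BSC-1 (African green monkey kidney) monolayers. The inoculum held about 100 PFU, and compounds were dissolved in the overlay medium. IC50 was regressed from percent inhibition against log concentration. Acyclovir or ganciclovir positive controls were run, with sets rejected if the control deviated >1.5 SD from its mean.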

[4] = Tested in vitro for cytotoxicity against the monkey kidney cells (BSC-1 cells).; assay type: functional, cell-based; details: Cercopithecidae; method in brief: as §1
L1210 [5] = test: Tested in vitro for antiproliferative activity against growth rate of L1210 cells.; assay type: functional, Mus musculus
Method in brief: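 L1210 cells were grown in static suspension in Fischer's medium with a range of compound concentrations, and growth rate was followed over 4 days. Growth rate was the control-to-treated ratio of population doubling times. It was scored separately for 0–48 h and 48–96 h, and the lower value was kept. IC50 was the concentration giving 50% of the control growth rate.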

[6] = Tested in vitro for cytotoxicity against the human neoplastic cell line (KB cells).; assay type: functional, cell-based
Method in brief: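 KB cells were grown in MEM(H) with 10% calf serum. Incorporation of radiolabelled precursors into DNA, RNA and protein was measured. Separate IC50s came from regression against log concentration and the three were averaged. Values are averages of two to five experiments.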

Human betaherpesvirus 5 [7] = test: Tested in vitro for antiviral activity against human cytomegalovirus (HCMV) in yield reduction assay.; assay type: functional
Human alphaherpesvirus 1 [8] = test: Tested in vitro for antiviral activity against HSV-1 in yield reduction assay.; assay type: functional
Mus musculus [9] = test: Tested for effect on the mortality of mice inoculated with MCMV at 5.6 mg/kg at 12 hr; assay type: functional
Method in brief: (§4)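 Female Swiss Webster mice, 3 weeks old, were infected ip with 2 × 10⁵ PFU of MCMV Smith strain. Groups of 15 received drug ip twice daily for 5 days, starting at the stated hour after inoculation. Mice were watched daily for 21 days, and final mortality and mean day of death were scored. Fisher exact test (mortality) and Mann-Whitney U test (mean day of death) were used against placebo. Uninfected drug-toxicity controls were 10 mice.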

Mus musculus [10] = test: Tested for effect on the mortality of mice inoculated with MCMV at 50 mg/kg at 48 hr; assay type: functional; method in brief: as §4
Murid betaherpesvirus 1 [11] = test: Tested for activity against mouse cytomegalovirus (MCMV) in mouse embryo fibroblasts using plaque assay; assay type: functional, organism-based
Method in brief: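 MCMV Smith strain was plated on primary mouse embryo fibroblasts at 20–50 PFU per monolayer, with 1 h at 37 °C. Serial 5-fold drug dilutions in twice-concentrated MEM(E) were mixed with 1% agarose as overlay. A further drug-free overlay was added on day 4. Cultures were stained with neutral red on day 7 and plaques counted against untreated controls. Values average two or more experiments.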

Human alphaherpesvirus 1 [12] = test: Tested for visual cytotoxicity against rabbit kidney herpes simplex virus-1 (HSV-1) cell lines; assay type: functional, organism-based
Human alphaherpesvirus 1 [13] = test: Tested for visual cytotoxicity against monkey kidney herpes simplex virus-1 (HSV-1) cell lines; assay type: functional, organism-based; method in brief: as §1
Human alphaherpesvirus 2 [14] = test: Tested for visual cytotoxicity against the human foreskin fibroblasts herpes simplex virus-2 (HSV-2) cell lines; assay type: functional, organism-based
Mus musculus [15] = test: Tested for effect on the mortality of mice inoculated with MCMV at 50 mg/kg at 24 hr; assay type: functional; method in brief: as §4
Murid betaherpesvirus 1 [16] = test: Tested for visual cytotoxicity against the mouse cytomegalovirus (MCMV) in mouse embryo fibroblasts; assay type: functional, organism-based
Human betaherpesvirus 5 [17] = test: Tested for visual cytotoxicity against the human cytomegalovirus (HCMV) cell lines in human foreskin fibroblasts; assay type: functional, organism-based; method in brief: as §1
Mus musculus [18] = test: Tested for effect on the mortality of mice inoculated with MCMV at 16.7 mg/kg at 48 hr; assay type: functional; method in brief: as §4
Mus musculus [19] = test: Tested for effect on the mortality of mice inoculated with MCMV at 5.6 mg/kg at 48 hr; assay type: functional; method in brief: as §4
Mus musculus [20] = test: Tested for effect on the mortality of mice inoculated with MCMV at 16.7 mg/kg at 12 hr; assay type: functional; method in brief: as §4
Mus musculus [21] = test: Tested for effect on the mortality of mice inoculated with MCMV at 16.7 mg/kg at 24 hr; assay type: functional; method in brief: as §4
Mus musculus [22] = test: Tested for effect on the mortality of mice inoculated with MCMV at 5.6 mg/kg at 24 hr; assay type: functional; method in brief: as §4
Human alphaherpesvirus 2 [23] = test: Tested for activity against the human foreskin fibroblasts herpes simplex virus-2 (HSV-2) cell lines; assay type: functional, organism-based
Method in brief: (§5)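 Plaque reduction used HSV-2 (MS strain) in HFF cells and HSV-1 (E-377 strain) in primary rabbit kidney cells. Monolayers got 20–50 PFU for 1 h at 37 °C, then an agarose overlay holding serial 5-fold drug dilutions in MEM(E). Neutral red staining on day 3 preceded plaque counts against untreated controls. Values average two or more experiments.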

Human alphaherpesvirus 1 [24] = test: Tested for activity against the rabbit kidney herpes simplex virus-1 (HSV-1) cell lines; assay type: functional, organism-based; method in brief: as §5
Human alphaherpesvirus 1 [25] = test: Tested for activity against the monkey kidney herpes simplex virus-1 (HSV-1) cell lines; assay type: functional, organism-based; method in brief: as §3
Human betaherpesvirus 5 [26] = test: Tested for activity against human cytomegalovirus (HCMV) in human foreskin fibroblasts cell lines using plaque assay; assay type: functional, organism-based; details: Human betaherpesvirus 5, Fibroblast; method in brief: as §2
Mus musculus [27] = test: Tested for effect on the mortality of mice inoculated with MCMV at 50 mg/kg at 12 hr; assay type: functional; method in brief: as §4
[28] = Human betaherpesvirus 5, read-out: IC90

SMILES: NC(=O)c1cn([C@@H]2O[C@H](CO)[C@@H](O)[C@@H]2Cl)c2ncnc(N)c12
- IC50 (HFF): > 100 µM
- IC50 (Human betaherpesvirus 5 [1]): > 100 µM
- Control (L1210 [2]): 73%
- IC50 (Human alphaherpesvirus 1 [3]): > 100 µM
- IC50 [4]: > 100 µM

SMILES: NC(=O)c1cn([C@@H]2O[C@H](CO)[C@@H](O)[C@@H]2Br)c2ncnc(N)c12
- IC50 (HFF): > 100 µM
- IC50 (Human betaherpesvirus 5 [1]): > 100 µM
- Control (L1210 [5]): 92%
- IC50 (Human alphaherpesvirus 1 [3]): > 100 µM
- IC50 [4]: > 100 µM

SMILES: N#Cc1cn([C@@H]2O[C@H](CO)[C@@H](O)[C@@H]2N=[N+]=[N-])c2ncnc(N)c12
- IC50 (HFF): 55 µM
- IC50 (Human betaherpesvirus 5 [1]): 34 µM
- Control (L1210 [2]): 14%
- IC50 (Human alphaherpesvirus 1 [3]): > 100 µM
- IC50 [4]: > 100 µM
- IC50 [6]: 151 µM
- IC90 (Human betaherpesvirus 5 [7]; [28]): 37 µM

SMILES: N#Cc1cn([C@@H]2O[C@H](CO)[C@@H](O)[C@@H]2I)c2ncnc(N)c12
- IC50 (HFF): 100 µM
- IC50 (Human betaherpesvirus 5 [1]): 40 µM
- Control (L1210 [2]): 24%
- IC50 (Human alphaherpesvirus 1 [3]): > 100 µM
- IC50 [4]: > 100 µM
- IC90 (Human betaherpesvirus 5 [7]; [28]): 20 µM

SMILES: N#Cc1cn([C@@H]2O[C@H](CO)[C@@H](O)[C@@H]2Br)c2ncnc(N)c12
- IC50 (HFF): 181 µM
- IC50 (Human betaherpesvirus 5 [1]): 162 µM
- Control (L1210 [2]): 16%
- IC50 (Human alphaherpesvirus 1 [3]): > 100 µM
- IC50 [4]: > 100 µM
- IC90 (Human betaherpesvirus 5 [7]; [28]): 90 µM

SMILES: NC(=O)c1cn([C@@H]2O[C@H](CO)[C@@H](O)[C@@H]2I)c2ncnc(N)c12
- IC50 (HFF): 100 µM
- IC50 (Human betaherpesvirus 5 [1]): > 100 µM
- Control (L1210 [2]): 38%
- IC50 (Human alphaherpesvirus 1 [3]): > 100 µM
- IC50 [4]: > 100 µM

SMILES: Nc1nc2c(ncn2COC(CO)CO)c(=O)[nH]1 [GANCICLOVIR]
- IC50 (HFF): > 100 µM
- IC90 (Human alphaherpesvirus 1 [8]): 1.2 µM
- IC50 (Human betaherpesvirus 5 [1]): 9.2 µM
- IC50 [4]: > 100 µM
- IC50 [6]: > 100 µM
- IC90 (Human betaherpesvirus 5 [7]): 1.8 µM

SMILES: [N-]=[N+]=N[C@H]1[C@H](O)[C@@H](CO)O[C@H]1n1cc(C(N)=O)c2c(N)ncnc21
- IC50 (HFF): 66 µM
- IC50 (Human betaherpesvirus 5 [1]): 28 µM
- Control (L1210 [2]): 12%
- IC50 (Human alphaherpesvirus 1 [3]): > 100 µM
- IC50 [4]: > 100 µM
- IC50 [6]: 179 µM
- IC90 (Human betaherpesvirus 5 [7]; [28]): 100 µM

SMILES: NC(=O)c1cn([C@@H]2O[C@H](CO)[C@@H](O)[C@@H]2N)c2ncnc(N)c12
- IC50 (HFF): > 100 µM
- IC50 (Human betaherpesvirus 5 [1]): > 100 µM
- Control (L1210 [2]): 46%
- IC50 (Human alphaherpesvirus 1 [3]): > 100 µM
- IC50 [4]: > 100 µM
- IC50 [6]: > 100 µM

SMILES: N#Cc1cn([C@@H]2O[C@H](CO)[C@@H](O)[C@@H]2N)c2ncnc(N)c12
- IC50 (HFF): > 100 µM
- MDD (Mus musculus [9]): 4.5 mean day of death
- mortality at 5.6 mg/kg (Mus musculus [9]): 100%
- MDD (Mus musculus [10]): 4.9 mean day of death
- mortality at 50 mg/kg (Mus musculus [10]): 87%
- IC50 (Human betaherpesvirus 5 [1]): 14 µM
- IC50 (Murid betaherpesvirus 1 [11]): 13 µM
- IC50 (Human alphaherpesvirus 1 [12]): 350 µM
- Control (L1210 [2]): 48%
- IC50 (Human alphaherpesvirus 1 [13]): > 100 µM
- IC50 (Human alphaherpesvirus 1 [3]): > 100 µM
- IC50 (Human alphaherpesvirus 2 [14]): 350 µM
- IC50 [4]: > 100 µM
- MDD (Mus musculus [15]): 4.4 mean day of death
- mortality at 50 mg/kg (Mus musculus [15]): 100%
- IC50 (Murid betaherpesvirus 1 [16]): > 350 µM
- IC50 (Human betaherpesvirus 5 [17]): > 100 µM
- MDD (Mus musculus [18]): 4.6 mean day of death
- mortality at 16.7 mg/kg (Mus musculus [18]): 100%
- MDD (Mus musculus [19]): 5.6 mean day of death
- mortality at 5.6 mg/kg (Mus musculus [19]): 100%
- IC50 [6]: 105 µM
- MDD (Mus musculus [20]): 4.6 mean day of death
- mortality at 16.7 mg/kg (Mus musculus [20]): 93%
- MDD (Mus musculus [21]): 4.7 mean day of death
- mortality at 16.7 mg/kg (Mus musculus [21]): 100%
- MDD (Mus musculus [22]): 4.6 mean day of death
- mortality at 5.6 mg/kg (Mus musculus [22]): 93%
- IC90 (Human betaherpesvirus 5 [7]; [28]): 110 µM
- IC50 (Human alphaherpesvirus 2 [23]): 114 µM
- IC50 (Human alphaherpesvirus 1 [24]): 117 µM
- IC50 (Human alphaherpesvirus 1 [25]): > 100 µM
- IC50 (Human betaherpesvirus 5 [26]): 14 µM
- MDD (Mus musculus [27]): 4.1 mean day of death
- mortality at 50 mg/kg (Mus musculus [27]): 73%

SMILES: N#Cc1cn([C@@H]2O[C@H](CO)[C@@H](O)[C@@H]2Cl)c2ncnc(N)c12
- IC50 (HFF): 140 µM
- IC50 (Human betaherpesvirus 5 [1]): 21 µM
- Control (L1210 [2]): 24%
- IC50 (Human alphaherpesvirus 1 [3]): > 100 µM
- IC50 [4]: > 100 µM
- IC90 (Human betaherpesvirus 5 [7]; [28]): 75 µM

SMILES: Nc1nc2c(ncn2COCCO)c(=O)[nH]1 [ACYCLOVIR]
- IC50 (HFF): > 100 µM
- IC90 (Human alphaherpesvirus 1 [8]): 7 µM
- IC50 [4]: > 100 µM
- IC50 [6]: > 100 µM
- IC90 (Human betaherpesvirus 5 [7]; [28]): 90 µM
